Results published in ChEMBL document CHEMBL1909630, “Azaxanthene based selective glucocorticoid receptor modulators: design, synthesis, and pharmacological evaluation of (S)-4-(5-(1-((1,3,4-thiadiazol-2-yl)amino)-2-methyl-1-oxopropan-2-yl)-5H-chromeno[2,3-b]pyridin-2-yl)-2-fluoro-N,N-dimethylbenzamide (BMS-776532) and its methylene homologue …” (J Med Chem, 2011).
Activity calls are given as the source filed them. The calls are words filed in the database; no cut-off is given here.

Experiments:
[1] = molecular target: T1, Glucocorticoid receptor (Homo sapiens, UniProt P04150); assay: Transactivation activity at GR-alpha in human NP1 Hela cells assessed as induction of GAL4-DBD after 20 hrs by luciferase reporter gene assay; format: cell-based
T1 sequence (P04150 whole entry): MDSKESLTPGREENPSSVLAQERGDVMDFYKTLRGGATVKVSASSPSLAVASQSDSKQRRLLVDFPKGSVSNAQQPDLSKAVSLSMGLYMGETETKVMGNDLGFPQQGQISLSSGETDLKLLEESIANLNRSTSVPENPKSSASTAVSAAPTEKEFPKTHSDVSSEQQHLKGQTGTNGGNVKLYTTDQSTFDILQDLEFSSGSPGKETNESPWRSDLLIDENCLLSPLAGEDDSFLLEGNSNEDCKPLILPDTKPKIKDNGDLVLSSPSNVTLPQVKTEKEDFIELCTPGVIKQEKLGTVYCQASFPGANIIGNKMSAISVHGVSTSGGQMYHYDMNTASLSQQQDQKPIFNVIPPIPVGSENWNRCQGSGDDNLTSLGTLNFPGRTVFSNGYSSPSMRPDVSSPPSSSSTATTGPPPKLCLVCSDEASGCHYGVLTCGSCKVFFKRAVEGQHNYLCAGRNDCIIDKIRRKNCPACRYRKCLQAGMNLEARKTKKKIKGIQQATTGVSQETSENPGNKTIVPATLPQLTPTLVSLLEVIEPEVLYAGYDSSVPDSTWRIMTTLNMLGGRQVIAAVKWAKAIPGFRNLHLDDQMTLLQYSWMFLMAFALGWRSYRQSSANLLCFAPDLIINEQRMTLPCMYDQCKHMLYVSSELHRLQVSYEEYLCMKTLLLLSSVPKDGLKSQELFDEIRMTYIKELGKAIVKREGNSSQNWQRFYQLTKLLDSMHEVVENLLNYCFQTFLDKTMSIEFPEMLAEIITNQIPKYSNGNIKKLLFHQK

[2] = tested on: Rattus norvegicus; assay: Antiinflammatory activity in Freund's complete adjuvant-induced Lewis rat arthritis model assessed as reduction in paw swelling at 50 mg/kg/day, po qd for 21 days; format: functional, organism-based
Method in brief: (§1)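 Male Lewis rats were inoculated with Mycobacterium butyricum in incomplete Freund's adjuvant. Oral dosing was daily and preventative, running from day 0 to day 21. Onset and progression of arthritis were followed, and ED50 was estimated from the dose response.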

[3] = tested on: Rattus norvegicus; assay: Antiinflammatory activity in Freund's complete adjuvant-induced Lewis rat arthritis model assessed as reduction in paw swelling at 25 mg/kg/day, po qd for 21 days; format: functional, organism-based; method in brief: as §1

Compound	EC50 [1] [nM]	Activity [2]	Activity [3]
CN(C)C(=O)c1ccc(-c2ccc3c(n2)Oc2ccccc2[C@H]3C(C)(C)C(=O)Nc2nncs2)cc1F	242	Active	–
CCN(C)C(=O)c1ccc(-c2ccc3c(n2)Oc2ccccc2[C@@H]3C(C)(C)C(=O)Nc2nncs2)cc1F	98.5	–	Active
